Diaphorase act – activates diaphorase or chemically reduces, flagging diaphorase assay artifacts | Diaphorase/resazurin coupled assay, resorufin fluorescence, 16 min; active compounds read high; 1 = vehicle wells, 0 = NADH-free wells | activation factor at 20 µM | 0.005% of 190,000 active;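 active = diaphorase activity raised at least twofold by the compound at 20 µM; inactive = activation factor below 2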
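System – purified diaphorase enzyme from Clostridium kluyveri · Input – enzyme 0.07 U/mL final · Also added – final NADH 0.114 mM, resazurin 0.1 mM · Measured by – fluorescence of resorufin, 544 nm excitation, 590 nm emission · Timing – 16 min enzyme reaction, ambient temperature · Measure – resorufin increase flagging diaphorase activators or reducers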
PMI act satM6P – PMI (human) activation, high substrate | coupled PMI enzyme assay, resazurin fluorescence, 20 min; active compounds read high; 1 = untreated enzyme, 0 = substrate-free blank | 0.34% of 190,000 active | P34949 | activation factor at 20 µM;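 active = activation factor of 2 or more at 20 µM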
Target sequence (P34949 whole entry, looked up): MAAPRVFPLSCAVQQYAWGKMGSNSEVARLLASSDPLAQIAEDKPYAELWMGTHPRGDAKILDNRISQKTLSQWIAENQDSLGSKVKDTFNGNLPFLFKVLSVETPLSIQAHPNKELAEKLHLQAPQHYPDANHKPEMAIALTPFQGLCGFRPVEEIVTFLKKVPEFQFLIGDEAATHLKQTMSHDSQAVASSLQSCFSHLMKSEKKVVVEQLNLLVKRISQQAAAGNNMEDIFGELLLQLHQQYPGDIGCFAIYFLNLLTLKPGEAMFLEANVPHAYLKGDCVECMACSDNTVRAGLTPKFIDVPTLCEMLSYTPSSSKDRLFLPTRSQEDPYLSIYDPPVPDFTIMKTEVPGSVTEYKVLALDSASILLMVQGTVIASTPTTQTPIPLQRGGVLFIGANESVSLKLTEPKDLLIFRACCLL
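assay system = human phosphomannose isomerase with PGI, G6PDH, diaphorase coupling enzymes | quantity = 15 ng/mL PMI | incubation = enzyme reaction with compound 20 min at room temperature | medium = HEPES pH 7.4 buffer with MgCl2 and Tween-20 | compound dosing = one concentration, 20 µM, in 1% DMSO | measured by = Diaphorase-driven resazurin-to-resorufin fluorescence, excitation 544, emission 590 nm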
Lmaj promast – Leishmania major promastigote growth inhibition; Leishmania major promastigotes, resazurin fluorescence viability; inhibition, % at 10 µM; 9% of 200,000 active; AID 1063; in the data active = inhibition above about 50%;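 note: promastigotes grown with compound for 44 hours at 28 °C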
WT yeast gro inh – growth inhibition of WT yeast, mitochondrial fusion screen; mitochondrial fusion phenotypic screen, WT strain; inhibition, % at 10 µM; 2.1% of 190,000 active; AID 1362; in the data active = inhibition above about 58%; tested in S. cerevisiae
PMI act – increases human mannose-6-phosphate isomerase activity; purified human PMI, coupled resazurin fluorescence, 20 min; active compounds read high; 1 = vehicle control, 0 substrate-free wells; activation factor at 20 µM; P34949; 0.005% of 190,000 active;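 active = activation factor of 2 or more at 20 µM, relative to plate controls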
The depositor's hits bear a star; . = no result given. Rows were chosen to be rich in hits. Some 10% of all compounds tested hit in one or more screens of this group.

SMILES	Diaphorase act	PMI act satM6P	Lmaj promast	WT yeast gro inh	PMI act
CCOC(=O)N1CCN(C(=O)C2CCCCC2)CC1	0.9	0.9	-5	-31	1
Oc1c(Br)cc(Br)cc1C=NCc1ccc(F)cc1	0.7	0.5	-12	14	1
COc1cc(/C=N/NC(=O)CN(CCc2ccccc2)S(=O)(=O)c2ccc(NC(C)=O)cc2)cc(OC)c1OC	0.7	0.9	60*	-4	0.7
CC(C(=O)N1CCOCC1)c1ccc([N+](=O)[O-])cc1 (centres undefined)	0.9	1	55*	-26	0.9
CCCCNC(=S)N/N=C/C1=CCC2CC1C2(C)C (centres undefined)	0.8	1	100*	70*	1
CSCCC(N=C(NS(=O)(=O)c1ccc(Br)cc1)c1ccccc1)C(=O)O (centres undefined)	0.8	1.1	-4	-10	1.1
c1ccc(COc2ccc(OCCCCN3CCCC3)cc2)cc1	0.8	1	92*	7	1
CN(C)CCCC1(O)c2ccccc2C=Cc2ccccc21	1	1.1	12	-19	1
Cc1ccc(NC(=O)C(OC(=O)c2ccc(F)cc2)c2ccccc2)cc1Cl (centres undefined)	0.9	1	4	-10	0.9
CC1CC(C)(C)N(C(=O)CN2C(=O)c3ccccc3C2=O)c2ccccc21 (centres undefined)	0.8	1	7	3	1
COC(=O)c1ccc2c(=O)n(CCCN3CCOCC3)c(=S)[nH]c2c1	0.9	1	3	-6	0.9
Cc1cc(Cl)c(OCCCn2ccnc2)c(Br)c1	1	1.1	17	38	1.1
CCCCC(=O)NS(=O)(=O)c1ccc(N=NN(CC)CC)cc1	0.9	1.1	-6	-7	1
O=C(Nc1nc(-c2ccc(S(=O)(=O)N3CCCC3)cc2)cs1)c1ccco1	0.7	0.8	97*	14	0.9
OC1(c2cccc(C(F)(F)F)c2)CCN(Cc2nc(-c3cnccn3)no2)CC1	0.9	1	78*	-5	1
S=C(NCC1CCCO1)Nc1cccc2ccccc12 (centres undefined)	1.1	1	7	-8	1
O=c1oc2c(CN3CCOCC3)c(O)ccc2c2ccccc12	0.9	1	1	-5	0.9
CC1(C(=O)NCCCN2CCOCC2)Oc2cccnc2NC1=O (centres undefined)	0.9	0.9	-5	4	0.9
CC1CCCCN1C(=O)CNCC1CCCO1 (centres undefined)	0.8	1	-4	-9	0.9
COc1cc(C(=O)O/N=C2/C=CC(=O)C(C)=C2C)cc(OC)c1OC	0.7	0.3	100*	-6	0.6
CCCCC(=O)OCc1nc(N)nc(Nc2ccccc2C)n1	0.9	0.9	63*	17	0.9
CCN(CC)C(=O)C(C(=O)c1cccc([N+](=O)[O-])c1)n1cc(Cl)ccc1=O (centres undefined)	0.9	1	-4	-3	1
Cn1c(O)c(N=NC(=S)Nc2ccccc2F)c2cc(S(=O)(=O)N3CCOCC3)ccc21	0.9	0.9	0	74*	1
CCCOc1ccccc1C1C(C(=O)OC)=CN(C(C)C)C=C1C(=O)OC	0.8	0.9	100*	34	0.8
Cc1ccc(CC(=O)NC2CCSC2=O)cc1 (centres undefined)	1.1	1.1	-14	-2	1
SMILES	Diaphorase act	PMI act satM6P	Lmaj promast	WT yeast gro inh	PMI act
O=C(c1ccco1)N1CCN(c2c(-c3ccccc3)c3cc(Cl)ccc3[nH]c2=O)CC1	0.7	0.8	20	86*	0.8
COc1ccc(C(=O)C2CCCN(C(=O)c3noc4c3CCCC4)C2)cc1F (centres undefined)	0.8	0.8	0	8	0.9
Cc1cc(C(=O)Cn2ncc(Cl)c(Cl)c2=O)c(C)n1CC(F)(F)F	0.9	1	63*	-11	1
COc1ccc(C(=O)CSc2nnc(CN3CCCCC3)n2-c2ccc(F)cc2)cc1	0.8	0.9	14	6	1
CC(C)NC(=S)N/N=C/c1c[nH]c2ccccc12	0.8	0.9	66*	-6	0.9
CCOC(=O)C1(C)NC(c2ccco2)C2C(=O)N(CC)C(=O)C21 (centres undefined)	1	1	-4	-2	1
O=C(N/N=C/c1ccccn1)c1cccc([N+](=O)[O-])c1	1	0.9	77*	-5	0.9
CCOC(=O)C1(Cc2ccccc2)CCCN(Cc2ccc(OCCO)cc2)C1 (centres undefined)	1	0.9	6	-9	1
COc1ccc(CN2CCN(c3ccccn3)CC2)c(OC)c1	0.9	1.1	-6	-7	1
COc1ccc(CNS(=O)(=O)c2cc(OCC(N)=O)c(C)cc2Cl)cc1	1	1.1	-3	-4	1.1
Cc1cccc(CN2CCN(C(=O)c3ccccc3F)CC2)c1	0.7	0.9	-6	-11	0.8
Clc1cccc(-c2nc(NCc3cccnc3)c3ccccc3n2)c1	0.8	1	86*	-9	0.9
O=C(N/N=C/c1ccc(O)cc1O)c1ccc(CN2C(=O)c3cccc4cccc2c34)cc1	0.9	1	100*	2	0.9
COC(=O)C1=C(C)N(Cc2ccco2)C(=O)N[C@@H]1c1ccccc1	0.8	0.9	3	-3	1
Cc1c(C(=O)NCC2COc3ccccc3O2)oc2ccc(S(=O)(=O)N(C)C3CCCCC3)cc12 (centres undefined)	0.8	1	53*	26	0.9
CCN(C(=O)COC(=O)c1ccc(N2C(=O)c3ccccc3C2=O)cc1)C1CCS(=O)(=O)C1 (centres undefined)	1	1	-1	-3	1
COC(=O)C1=CN(C(C)C)C=C(C(=O)OC)C1c1cccc(OC)c1	0.9	1	15	4	1
COc1ccc(NS(=O)(=O)c2ccc(NC(=O)c3ccc(CN4CCOCC4)cc3)cc2)cc1	.	.	13	6	.
Cc1cccc(Cn2c(O)c(N=NC(=S)Nc3ccccc3F)c3ccccc32)c1	1	1.1	97*	5	1.1
CCOC(=O)C1(Cc2ccccc2)CCN(Cc2cc(OC)c3c(c2)OCO3)CC1	0.9	0.9	91*	10	1
CCOC(=O)c1c(CN2CCN(C)CC2)n(C)c2cc(Br)c(OC)cc12	1	0.9	100*	1	1
O=Cc1cn(-c2ccccc2)nc1-c1ccncc1	0.9	1.1	14	-5	1.1
CCCCCCOC(=O)C[N+](C)(C)CCOC1CC2CCC1(C)C2(C)C (centres undefined)	1.1	1	100*	57	1
CN1CC(c2ccccc2)C2(SC(=S)N(Cc3ccco3)C2=O)C12C(=O)Nc1ccccc12 (centres undefined)	0.8	0.9	98*	80*	0.9
COc1cccc(/C=N/NC(=O)c2cc3c(OC)cccc3[nH]2)c1OC	0.9	1	1	7	0.8
N#CCC(=O)Nc1ccc(C(=O)NCc2ccccn2)cc1	1	1.1	-3	-8	1.1
